Measured values as given in ChEMBL document CHEMBL1141577, “Thiophene containing triarylmethanes as antitubercular agents” (2008).
Converted amounts (≈) assume the structure as drawn.

Test system: Mycobacterium tuberculosis
Assay: Antitubercular activity against Mycobacterium tuberculosis H37Rv by agar dilution method
Type: functional
Outline: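 Twofold serial dilutions of compound incorporated into Middlebrook 7H11 agar with OADC supplement, in duplicate wells, at final 12.5, 6.25, 3.125 and 1.56 µg/mL. A known CFU of H37Rv culture was spread on the agar surface, and plates were incubated at 37 °C in 5% CO2. MIC was taken as the lowest concentration giving complete inhibition of colonies.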

Q: Which MIC does the source give for `COc1ccc(C(c2cccs2)c2ccccc2OCCN2CCCCC2)cc1` (configuration not stated) here?
A: > 12.5 µg/mL

Q: For `COc1ccc(C(c2cccs2)c2ccccc2OCCN2CCCCCC2)cc1` (configuration not stated), which MIC is on record?
A: > 12.5 µg/mL

Q: With `COc1ccc(C(c2cccs2)c2ccccc2OCCN2CCCC2)cc1` (configuration not stated) as the compound, how does the MIC read?
A: > 12.5 µg/mL

Q: With `CSc1ccc(C(c2ccc(O)cc2)c2cccs2)cc1` (configuration not stated) as the compound, how does the MIC read?
A: > 12.5 µg/mL

Q: Which MIC does the source give for `COc1cccc(C(c2ccc(O)cc2)c2cccs2)c1` (configuration not stated) here?
A: > 12.5 µg/mL

Q: `COc1ccc(C(c2ccc(OCC(O)CN3CCN(Cc4ccccc4)CC3)cc2)c2cccs2)cc1` (configuration not stated) was tested. Which MIC did it give?
A: > 12.5 µg/mL

Q: For `COc1ccc(C(c2ccc(OCC(O)CN3CCN(c4ccccn4)CC3)cc2)c2cccs2)cc1` (configuration not stated), which MIC is on record?
A: > 12.5 µg/mL

Q: How did the MIC turn out when `COc1ccc(C(c2ccc(OCC(O)CNC3CCCCC3)cc2)c2cccs2)cc1` (configuration not stated) was run?
A: 12.5 µg/mL (≈ 27.7 µM)

Q: With `COc1ccc(C(c2ccc(OCC(O)CN3CCCCC3)cc2)c2cccs2)cc1` (configuration not stated) as the compound, how does the MIC read?
A: 12.5 µg/mL (≈ 28.6 µM)

Q: Which MIC does the source give for `COc1ccc(C(c2ccc(OCC(O)CNCCc3ccc(OC)c(OC)c3)cc2)c2cccs2)cc1` (configuration not stated) here?
A: > 12.5 µg/mL

Q: `Clc1ccc(C(c2ccc(OCCN3CCOCC3)cc2)c2cccs2)cc1` (configuration not stated) was tested. Which MIC did it give?
A: 12.5 µg/mL (≈ 30.2 µM)

Q: `CSc1ccc(C(c2ccc(OCCN3CCCCCC3)cc2)c2cccs2)cc1` (configuration not stated) was tested. Which MIC did it give?
A: 3.12 µg/mL (≈ 7.13 µM)

Q: With `COc1ccc(C(c2ccc(OCCN3CCCCCC3)cc2)c2cccs2)cc1` (configuration not stated) as the compound, how does the MIC read?
A: 12.5 µg/mL (≈ 29.6 µM)

Q: With `CCN(CC)CCOc1ccc(C(c2cccc(OC)c2)c2cccs2)cc1` (configuration not stated) as the compound, how does the MIC read?
A: 3.12 µg/mL (≈ 7.89 µM)

Q: `COc1cccc(C(c2ccc(OCCN(C)C)cc2)c2cccs2)c1` (configuration not stated) was tested. Which MIC did it give?
A: 12.5 µg/mL (≈ 34 µM)

Q: How did the MIC turn out when `COc1cccc(C(c2ccc(OCCN3CCCCCC3)cc2)c2cccs2)c1` (configuration not stated) was run?
A: 3.12 µg/mL (≈ 7.4 µM)

Q: With `COc1ccc(C(c2ccc(OCCN(C)C)cc2)c2cccs2)cc1` (configuration not stated) as the compound, how does the MIC read?
A: 12.5 µg/mL (≈ 34 µM)

Q: `CSc1ccc(C(c2ccc(OCCN3CCOCC3)cc2)c2cccs2)cc1` (configuration not stated) was tested. Which MIC did it give?
A: > 12.5 µg/mL

Q: For `COc1ccc(C(c2ccc(OCC(O)CN3CCCC3)cc2)c2cccs2)cc1` (configuration not stated), which MIC is on record?
A: > 12.5 µg/mL

Q: Which MIC does the source give for `COc1ccc(C(c2ccc(OCC(O)CN3CCSCC3)cc2)c2cccs2)cc1` (configuration not stated) here?
A: > 12.5 µg/mL

Q: Which MIC does the source give for `Oc1ccc(C(c2ccc(Cl)cc2)c2cccs2)cc1` (configuration not stated) here?
A: > 12.5 µg/mL

Q: Which MIC does the source give for `COc1ccc(C(c2cccs2)c2ccccc2OCCN(C)C)cc1` (configuration not stated) here?
A: > 12.5 µg/mL

Q: `COc1ccc(C(c2ccc(OCC(O)CN3CCN(C)CC3)cc2)c2cccs2)cc1` (configuration not stated) was tested. Which MIC did it give?
A: > 12.5 µg/mL

Q: For `COc1ccc(C(c2ccc(OCC(O)CNCCCN3CCOCC3)cc2)c2cccs2)cc1` (configuration not stated), which MIC is on record?
A: > 12.5 µg/mL

Q: For `COc1ccc(C(c2ccc(OCCN3CCOCC3)cc2)c2cccs2)cc1` (configuration not stated), which MIC is on record?
A: > 12.5 µg/mL

Q: Which MIC does the source give for `CCN(CC)CCOc1ccc(C(c2ccc(Cl)cc2)c2cccs2)cc1` (configuration not stated) here?
A: 3.12 µg/mL (≈ 7.8 µM)

Q: Which MIC does the source give for `CCN(CC)CCOc1ccc(C(c2ccc(SC)cc2)c2cccs2)cc1` (configuration not stated) here?
A: 3.12 µg/mL (≈ 7.58 µM)

Q: For `CCN(CC)CCOc1ccccc1C(c1ccc(OC)cc1)c1cccs1` (configuration not stated), which MIC is on record?
A: > 12.5 µg/mL

Q: How did the MIC turn out when `COc1ccc(C(c2ccc(O)cc2)c2cccs2)cc1` (configuration not stated) was run?
A: 3.12 µg/mL (≈ 10.5 µM)

Q: For `CSc1ccc(C(c2ccc(OCCN(C)C)cc2)c2cccs2)cc1` (configuration not stated), which MIC is on record?
A: > 12.5 µg/mL

Q: Which MIC does the source give for `CCN(CC)CCOc1ccc(C(c2ccc(OC)cc2)c2cccs2)cc1` (configuration not stated) here?
A: 6.25 µg/mL (≈ 15.8 µM)

Q: Which MIC does the source give for `COc1cccc(C(c2ccc(OCCN3CCOCC3)cc2)c2cccs2)c1` (configuration not stated) here?
A: 12.5 µg/mL (≈ 30.5 µM)

Q: With `COc1ccc(C(c2ccc(OCC(O)CNCCCn3ccnc3)cc2)c2cccs2)cc1` (configuration not stated) as the compound, how does the MIC read?
A: > 12.5 µg/mL

Q: `CCN(CC)CCCNCC(O)COc1ccc(C(c2ccc(OC)cc2)c2cccs2)cc1` (configuration not stated) was tested. Which MIC did it give?
A: > 12.5 µg/mL

Q: How did the MIC turn out when `CN(C)CCOc1ccc(C(c2ccc(Cl)cc2)c2cccs2)cc1` (configuration not stated) was run?
A: 6.25 µg/mL (≈ 16.8 µM)

Q: `NNC(=O)c1ccncc1` [ISONIAZID] was tested. Which MIC did it give?
A: 0.05 µg/mL (≈ 0.365 µM)

Q: For `CO[C@H]1/C=C/O[C@@]2(C)Oc3c(C)c(O)c4c(O)c(c(/C=N/N5CCN(C)CC5)c(O)c4c3C2=O)NC(=O)/C(C)=C\C=C\[C@H](C)[C@H](O)[C@@H](C)[C@@H](O)[C@@H](C)[C@H](OC(C)=O)[C@@H]1C` [RIFAMPIN], which MIC is on record?
A: 0.1 µg/mL (≈ 0.122 µM)
